An excerpt weighted towards active compounds, which were near 2% of everything screened.
MBD2 DNA inh: inhibitors of MBD2 binding to methylated DNA, primary screen, biochemical, TR-FRET, DNA-binding domain, human | actives 0.31% (n = 370,000) | inhibition, % at 4.4 µM | MBD2 binding to methylated oligonucleotide; in the data active means inhibition above about 13%
ARFGAP1 inhibitor: inhibitors of rat ARFGAP1 GAP activity, primary screen, biochemical, fluorescence polarization, GDP tracer. ADP-ribosylation factor GTPase-activating protein 1 (Rattus norvegicus), Q62848. Arfgap1-stimulated ARF1 GTP hydrolysis, GDP FP detection. inhibition, % at 16.5 µM. actives 0.26% (n = 360,000). AID 651572, 2012;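 active means inhibition above a per-plate limit, mean inhibition of low control wells plus 3 SD, cut at about 25% in these data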;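 further: 0% = DMSO wells with enzyme and 100% = wells lacking Arfgap1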
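Assay system: purified rat His6-Arfgap1 residues 1-136 (GAP domain); Reagent: human Δ17 ARF1 bound to GTP; Dosing: 16.5 µM single point, 1.26% DMSO; Times: GTP hydrolysis reaction 2 h at 25 °C; Signal: FP, GDP Alexa 633 tracer displaced from anti-GDP antibody, 620/688 nm; Measure: % inhibition from polarization.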
UHRF1 binding: UHRF1 methylated DNA binding inhibitors, primary screen, counter-screen for MBD2 inhibitor project, biochemical, TR-FRET, human UHRF1, single concentration. AID 687016, 2013. UHRF1 binding to methylated oligo. E3 ubiquitin-protein ligase UHRF1 (Homo sapiens), Q96T88. inhibition, % at 4.4 µM. actives 0.75% (n = 370,000);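 further: UHRF1 SRA domain binding a hemimethylated CpG hairpin DNA probe; 0% = median of test compound wells and 100% = reference inhibitor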
Target sequence (Q96T88 whole entry, looked up, the tested form may be a part): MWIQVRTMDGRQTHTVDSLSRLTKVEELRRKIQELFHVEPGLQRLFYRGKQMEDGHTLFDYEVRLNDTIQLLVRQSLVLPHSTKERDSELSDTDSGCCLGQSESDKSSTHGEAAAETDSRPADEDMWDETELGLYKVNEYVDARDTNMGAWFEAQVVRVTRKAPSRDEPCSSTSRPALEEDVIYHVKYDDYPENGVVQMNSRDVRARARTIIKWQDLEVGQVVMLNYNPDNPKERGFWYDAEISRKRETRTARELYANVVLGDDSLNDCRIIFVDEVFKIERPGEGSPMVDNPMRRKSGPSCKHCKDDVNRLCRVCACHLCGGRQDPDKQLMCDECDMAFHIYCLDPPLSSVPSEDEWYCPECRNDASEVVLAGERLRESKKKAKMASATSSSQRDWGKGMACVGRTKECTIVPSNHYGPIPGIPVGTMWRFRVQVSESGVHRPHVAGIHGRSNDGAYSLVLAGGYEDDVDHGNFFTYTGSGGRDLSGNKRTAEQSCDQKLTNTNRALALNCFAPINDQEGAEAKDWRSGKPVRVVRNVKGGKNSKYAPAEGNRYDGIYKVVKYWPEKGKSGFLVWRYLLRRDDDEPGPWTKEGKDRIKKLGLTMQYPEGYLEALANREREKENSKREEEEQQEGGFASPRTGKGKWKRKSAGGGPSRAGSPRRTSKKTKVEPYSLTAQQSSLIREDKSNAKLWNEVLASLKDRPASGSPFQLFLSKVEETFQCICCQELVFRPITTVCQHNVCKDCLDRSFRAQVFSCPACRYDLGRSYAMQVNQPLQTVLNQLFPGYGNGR
TCR CD3 inh: inhibitors of human TCR-CD3 interaction, primary screen, biochemical, fluorescence, TAMRA-labeled TCR probe. T-cell receptor (TCR). actives 0.37% (n = 360,000). inhibition, % at 9.4 µM; in the data active means inhibition above about 19%;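 further: recombinant mutant TCR 2C K166C tagged with TAMRA read by polarization; 0% = receptor in buffer alone and 100% = receptor with positive control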
LEDGF integ inh: blockers of LEDGF/p75-dependent integrase strand transfer – biochemical, TR-FRET, high throughput, primary screen; TR-FRET IN-LEDGF/p75 DNA integration, Eu/Cy5; HIV-1 integrase (with human LEDGF/p75); inhibition, % at 3.7 µM; actives 0.64% (n = 370,000); AID 743269, 2014;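 active means inhibition above the screen-wide mean plus 3 SD, cut at about 13% in these data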;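 further: signal is the Cy5 over europium emission ratio at 671 and 618 nm; 0% = plate median of compound wells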
ASAP1 inh: inhibitors of human ASAP1 ArfGAP activity, primary screen, biochemical, fluorescence polarization; actives 0.19% (n = 360,000); ASAP1-stimulated ARF1 GTP hydrolysis, GDP FP detection; inhibition, % at 16.5 µM; in the data active means inhibition above about 25%;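 further: 0% = vehicle with enzyme and substrate and 100% = no enzyme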
UHRF1 ctr MBD2: UHRF1 methylated DNA binding inhibitors, counter-screen for MBD2 inhibitor project, biochemical, TR-FRET, human UHRF1; UHRF1 binding to methylated oligonucleotide; actives 25% (n = 1,000); shares compounds with MBD2 DNA inh; AID 720530, 2013; inhibition, % at 4.4 µM;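 further: UHRF1 SRA domain binding a labeled hemimethylated CpG hairpin DNA; 0% = vehicle only and 100% = reference inhibitor with vehicle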
MBD2 confirm: inhibitors of MBD2 binding to methylated DNA, confirmation, biochemical, TR-FRET, DNA-binding domain, human | shares compounds with MBD2 DNA inh | TR-FRET MBD2-DBD binding to methylated oligonucleotide | inhibition, % at 4.4 µM | actives 26% (n = 1,000); in the data active means inhibition above about 14%
Starred values were filed as active, the others as inactive; · = not tested or not shown; + = active, no number. Unless noted, no stated cut-off is given here; in the data, active means inhibition above about 21%; inactive means the rest.

SMILES	MBD2 DNA inh	ARFGAP1 inhibitor	UHRF1 binding	TCR CD3 inh	LEDGF integ inh	ASAP1 inh	UHRF1 ctr MBD2	MBD2 confirm
O=C(/C=C/c1cccc(Cl)c1)NNC(=O)c1ccncc1	14*	-8	1	2	0	6	3	1
COCCNC(=O)C1Nc2ccc(C(F)(F)F)cc2C2C=CCC12 (stereo not given)	-7	-8	-6	-4	3	3	·	·
CCOc1ccc(C(=O)N2CCN(CC(=O)N3CCCC3)CC2)cc1OCC	16*	-3	22*	-11	-1	0	5	1
Cc1cc(C)n2nc(-c3ccc(F)cc3)cc2n1	28*	2	-1	-3	-4	-1	7	3
O=C(NCc1ccccc1)OCCN1C(=O)CCC12CCC(c1ccc(Cl)cc1)CC2 (stereo not given)	-4	·	-1	·	2	·	·	·
Cc1onc(-c2ccccc2Cl)c1C(=O)N1CCC(Cc2ccccc2)CC1	16*	-3	29*	-5	1	2	8	2
CCN(CC(=O)Nc1ccc2c(c1)OCCO2)C(=O)c1ccc(Cl)cc1Cl	4	-9	3	-14	-2	-4	·	·
Cc1ccc(C(=O)C2CCN(CC(=O)N3CC(C)CC(C)C3)CC2)cc1 (stereo not given)	-2	·	-1	·	-2	·	·	·
Cc1ccnc(NS(=O)(=O)c2ccc(NC(=O)c3ccc(C)o3)cc2)n1	-2	3	0	1	1	-4	·	·
O=C1O[C@@H](c2ccccc2)C[C@@H](O)C(=O)CCCc2ccccc21	1	-6	3	4	-2	-4	·	·
Cc1cc(NCCCCCCCNc2cc(C)nc3cc([N+](=O)[O-])ccc23)c2ccc([N+](=O)[O-])cc2n1	21*	+	30*	-10	0	108*	38*	49*
O=c1cc(-c2ccc(O)cc2)oc2c(-c3c(O)cc(O)c4c(=O)cc(-c5ccc(O)cc5)oc34)c(O)cc(O)c12	1	7	0	12	1	21	·	·
N=C1C(c2nc3ccccc3s2)=C(O)CN1NC(=O)c1c[nH]c2ccccc12	15*	15	-21	2	-1	16	-12	22*
CC1(Cc2ccccc2Cl)C(=O)Nc2ccc(OC(F)(F)F)cc21 (stereo not given)	2	0	-2	-4	0	7	·	·
COc1ccc(OC)c(NC(=O)CSc2nnc(CNC(=O)c3ccco3)o2)c1	-3	6	8	2	-2	3	·	·
O=C1C(NC(=O)N2c3ccccc3C=Cc3ccccc32)CCCCN1Cc1cccc(Cl)c1 (stereo not given)	1	·	-1	·	-4	·	·	·
CCOC(=O)c1cc(-c2ccc(N3CCOCC3)cc2)nn1-c1ccccc1C(=O)O	23*	-5	20	15	0	-11	27*	27*
COc1ccc2cc([C@H](C)C(=O)OCc3cn(CC(=O)c4ccc(O)cc4)nn3)ccc2c1	15*	8	18	8	10	-8	13	11
COc1ccc(-n2c(C)cc(C=O)c2C)cc1Cl	-1	5	0	1	1	-2	·	·
CCn1nc(C(=O)NNC(=O)c2ccccc2)c2ccccc2c1=O	24*	-22	-1	-5	12	-14	6	4
Cc1nc(C(=O)NCCO)cc2c1[nH]c1ccccc12	-7	-11	-2	-1	7	-6	·	·
CC(=O)Nc1ccc2c(c1)nc(CCN1CCN(C)CC1)n2C	4	3	1	1	-4	3	·	·
O=C1CSc2ccc(C(=O)N3CCCC(C(=O)N4CCN(c5ccc(F)cc5)CC4)C3)cc2N1 (stereo not given)	3	·	2	·	-2	·	·	·
CCCC1CCC2(CC1)CCC2OC(=S)Nc1cccc(I)c1 (stereo not given)	-2	·	-1	·	3	·	·	·
COc1ccc(OC)c(NC(=O)COC(=O)c2cc3c(s2)CCC3)c1	19*	7	47*	11	7	1	40*	35*
SMILES	MBD2 DNA inh	ARFGAP1 inhibitor	UHRF1 binding	TCR CD3 inh	LEDGF integ inh	ASAP1 inh	UHRF1 ctr MBD2	MBD2 confirm
O=C(CCC(=O)c1cccs1)OCC(=O)c1ccccc1	48*	5	0	0	-4	7	4	1
Cc1c(C(=O)N2CCCCCC2)c(S(=O)(=O)Nc2ccccc2F)c(C)n1C	0	3	5	0	-1	-7	·	·
Cc1cccc(C(=O)Nc2nc3ncccn3c2-c2ccc(F)cc2)c1	-2	·	2	·	5	·	·	·
Cc1ccc2nc(C(C)(C)C)c(Cc3ccccc3C(F)(F)F)n2c1	15*	12	21*	-9	0	4	8	7
O=C(/C=C/c1ccc(O)c([N+](=O)[O-])c1)c1ccc2ccccc2c1	44*	2	0	7	3	4	4	-1
COC(=O)c1cc(-c2cccc([N+](=O)[O-])c2)c2c(=O)[nH]c(=O)n(C)c2n1	14*	6	23*	4	2	-3	8	3
CC(=O)Nc1sc2c(c1-c1nc3ccccc3s1)CN(C(C)C)C2	14*	·	-5	·	0	·	11	29*
CC(C)(C)n1nnnc1C(c1ccc(C(F)(F)F)cc1)N(Cc1ccc(F)cc1)Cc1ccco1 (stereo not given)	18*	7	4	-5	0	2	9	1
CCOc1ccc(C2SCC(=O)N2c2c(C)n(C)n(-c3ccccc3)c2=O)cc1 (stereo not given)	16*	-3	6	-3	-5	0	10	3
COc1ccc(/C=N/NC(=O)c2ccccc2O)cc1Cn1cc([N+](=O)[O-])cn1	3	-1	0	2	-3	-7	·	·
COCCCn1cc(CN2CC(N3CCN(C)CC3)CS2(=O)=O)nn1 (stereo not given)	13*	-8	20	5	-2	-1	12	6

Screens (PubChem)
